Assay outcomes as filed in PubChem.
PGC1a acetyl inh: modulators of PGC1a acetylation | U2OS PGC1a acetylation, AlphaScreen anti-acetyl-lysine; with virally co-expressed GCN5 acetyltransferase | inhibition, % at 15.6 µM | 350,000 compounds, 0.17% hits;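 active = every replicate shows inhibition of at least 40%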;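 note: 0% = neutral control wells and 100% = positive control wells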
Vif imaging: blocks HIV Vif function; AID 602346; HEK293T cells, Vif self-association by quenched fluorescence, imaging, 24 h; inhibition, % at 7.49 µM; 340,000 compounds, 0.35% hits; in the data active = inhibition above about 50%, passing the limit was not always enough
Cneo AK release: Cryptococcus neoformans lysis via adenylate kinase release; C. neoformans lysis, adenylate kinase release luminescence, 4 h; normalised: neutral wells 0, clomiphene wells 100; lysis activity, % at 15 µM; 360,000 compounds, 0.2% hits;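 active = mean lysis activity across replicates of at least 80%, whatever share of replicates individually reach that level; inactive = mean lysis activity below 80%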
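Assay system: C. neoformans cells. Amount: yeast cell density of 5 × 10^6 cells/mL. Technique: AK luminescence. Buffer or medium: YPD. Times: static 4 h at 37 °C with compound, 1 h detection. Dosing: single-point compound dose. Read-out: lysis from increased AK signal.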
Ecoli rRNA inh: selective bacterial rRNA inhibition in E. coli; E. coli WT GFP vs humanized-ribosome RFP mutants, fluorescence, 24 h; stronger effect = lower value; DMSO median 0, no signal -100; GFP signal change (wild-type ribosome), % (no concentration beside the values); 350,000 compounds, 1.6% hits;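 active = significant combined selectivity score with lowered wild-type GFP, culture density cut under 30%, mutant RFP and density less affected; inactive = any of these conditions unmet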
FGF22 binding: FGF22 (human) thermal shift binding | Q9HCT0 | recombinant FGF22 thermal shift, SYPRO orange fluorescence; percent of sucrose octasulfate shift, DMSO zero | activity (Tm shift, normalised), % at 9.99 µM | 340,000 compounds, 1.5% hits;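 active = mean Tm shift, scaled 0 neutral to 100 positive control, at about 1.3% or above, every replicate too, limit read from the data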
Target sequence (Q9HCT0 whole entry, looked up): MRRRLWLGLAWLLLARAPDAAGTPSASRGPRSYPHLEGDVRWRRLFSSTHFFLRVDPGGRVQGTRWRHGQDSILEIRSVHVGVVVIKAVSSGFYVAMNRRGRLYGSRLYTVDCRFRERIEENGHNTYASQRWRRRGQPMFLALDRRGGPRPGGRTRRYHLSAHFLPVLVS
PglD inh: PglD (C. jejuni) enzyme inhibition | purified PglD enzyme, DTNB colorimetric CoA detection | inhibition, % at 12.5 µM | 360,000 compounds, 0.098% hits; in the data active = inhibition above about 16%, passing the limit was not always enough
* marks the source's active call; other numbers are inactive results. Hits are enriched below; roughly 2.9% of the tested compounds scored in any of these assays.

Cc1cccc(C(O)(C(=O)NNC(=O)CN2CCN(C)CC2)c2cccc(C)c2)c1 was read as PGC1a acetyl inh -3.3, Vif imaging -14.7, Cneo AK release -0.5, Ecoli rRNA inh 15.2, FGF22 binding 0.0 and PglD inh -1.0.
`CC(C)NC(=O)N1C[C@@H]2N[C@H](C1)C2c1ccccc1` (some centres not stated) gave Ecoli rRNA inh 1.1.
COc1ccc(-n2c(-c3ccc(C)cc3)nc3ccccc3c2=O)cc1 was read as PGC1a acetyl inh -4.9, Vif imaging -4.1, Ecoli rRNA inh -26.8* and FGF22 binding -0.1.
For COc1ccc(-c2ccc([C@@H]3[C@@H](CO)N4CCCCN(C(=O)Cc5ccccc5)C[C@H]34)cc2)cc1 the results were PGC1a acetyl inh -15.1, Cneo AK release 1.1, Ecoli rRNA inh -58.0 and PglD inh -0.2.
Screening CCC(CC)NCc1c[nH]c2ccccc12 returned Vif imaging -10.7 and FGF22 binding 43.1*.
`O=C(O)[C@H]1[C@H](CO)[C@H]2Cn3c(ccc(-c4ccccc4F)c3=O)[C@@H]1N2C(=O)Nc1ccccc1` gave Cneo AK release -3.2, Ecoli rRNA inh -0.6, FGF22 binding 0.0 and PglD inh -2.9.
Screening NC(=O)c1cc(N2CC2)c([N+](=O)[O-])cc1[N+](=O)[O-] returned PGC1a acetyl inh 1.6, Vif imaging 78.5*, Cneo AK release -0.9, FGF22 binding -0.1 and PglD inh -2.4.
`Cc1nc(Cl)sc1C(=O)Nc1ccc2ccccc2c1` gave Ecoli rRNA inh -30.7* and FGF22 binding 0.0.
`COC(=O)[C@H]1[C@H](CO)[C@H]2Cn3c(ccc(-c4ccccc4)c3=O)[C@@H]1N2CC1CCOCC1` gave PGC1a acetyl inh -1.2, Cneo AK release 0.9, Ecoli rRNA inh 2.2, FGF22 binding 0.0 and PglD inh 0.0.
For O=C(O)[C@@H]1[C@@H](CO)[C@@H]2Cn3c(ccc(-c4ccccc4)c3=O)[C@H]1N2CC1CCCCC1 the results were Cneo AK release -2.3, Ecoli rRNA inh 5.5, FGF22 binding 0.0 and PglD inh 1.5.
For CC(=O)N1C[C@@H]2C(c3ccccc3)[C@H](C1)N2C (some centres not stated) the results were Ecoli rRNA inh 0.9.
C[C@@H]1O[C@@H](O[C@@H]2C=C3CC[C@@H]4C(CC[C@]5(C)[C@@H](c6ccc(=O)oc6)CC[C@]45O)[C@@]3(C)CC2)[C@H](O)[C@H](O)[C@H]1O (some centres not stated) was read as PGC1a acetyl inh 67.0*, Vif imaging -15.9, Cneo AK release 3.5, Ecoli rRNA inh 2.5, FGF22 binding 0.2 and PglD inh 8.2.
For C/C=C/c1ccc(C2[C@@H]3CN(C(=O)C4CCC4)C[C@H]2N3)cc1 (some centres not stated) the results were PGC1a acetyl inh 2.3, Ecoli rRNA inh 1.1 and FGF22 binding 0.0.
Screening Cc1ccccc1-c1ccc([C@H]2[C@@H](CO)N3CCCCN(C(=O)Cc4ccccn4)C[C@H]23)cc1 returned PGC1a acetyl inh -5.5, Cneo AK release -1.0, Ecoli rRNA inh -30.6, FGF22 binding -0.3 and PglD inh -0.3.
Screening OC1/C(=C/c2ccc(F)cc2)N2CCC1CC2 (configuration not stated) returned PGC1a acetyl inh 5.1, Vif imaging -5.7 and FGF22 binding 43.4*.
Screening CC(=O)C1CCC2(O)C3CCC4=CC(=O)CCC4(C)C3CCC12C (configuration not stated) returned Vif imaging 22.9, Cneo AK release -0.6, Ecoli rRNA inh -7.9, FGF22 binding 0.1 and PglD inh -0.2.
For Cc1ccc(C(O)(C(=O)NNC(=O)CN2CCN(C)CC2)c2ccc(C)cc2)cc1 the results were Vif imaging 0.5, Ecoli rRNA inh 16.2 and FGF22 binding 44.3*.
`CC(C)CC#Cc1ccc([C@@H]2[C@H](CO)N3CCCCN(C(=O)Cc4ccccn4)C[C@@H]23)cc1` gave PGC1a acetyl inh -7.5, Cneo AK release 2.4, Ecoli rRNA inh -1.8, FGF22 binding -0.6 and PglD inh 2.4.
`C=CCN1[C@@H]2CN(C(=O)NC(C)C)C[C@H]1C2c1ccc(Br)cc1` (some centres not stated) gave Ecoli rRNA inh 0.5.
